Compound activity: PubChem, several laboratories
This is a sample that favours compounds with a hit; in the whole collection about 2.5% have one here.
T cell HTS: modulators of CD8 T cell-vesicle binding, primary screen, mouse 2C CD8+ T cells, flow cytometry; 2C CD8+ T cell-vesicle binding; active compounds read low; response (vesicle binding), % at 7 µM; hit rate 0.068% among 330,000; AID 2052, 2009;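 active = response, share of CD8 T cells binding vesicles, and their 90th percentile fluorescence all below set limits, cut at about 80% in these data, passing the limit was not always enough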;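 also: values below 100% mean blocked vesicle binding to the CD8+ T cells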
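Benchmarks: naked versus QL9-loaded vesicles / Assay system: purified 2C TCR transgenic mouse naive CD8+ T cells / Technique: high-throughput flow cytometry with anti-B7-1 and anti-CD8 staining / Timing: Cell–vesicle co-incubation 1.5 h at 37 °C, staining 20 min on ice / Read-out: percent CD8+ FL2 mean versus row control / Probe or stimulus: QL9-loaded Drosophila micro-vesicles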
UCH37 inh: inhibitors of human UCH37 deubiquitinase, primary screen, biochemical, Ub-AMC cleavage, fluorescence; AID 588478, 2011; inhibition, % (no concentration beside the values); hit rate 0.33% among 330,000; purified proteasome/UCH37;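 active = mean inhibition over replicate wells above about 20%, limit read from the data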;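 also: 0% = compound-free wells with enzyme and 100% = wells lacking proteasome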
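Material: Human UCH37 enzyme supplied as purified proteasome complex | Schedule: 30 min preincubation with enzyme, 25 min cleavage at room temperature | Detection: AMC fluorescence 355/460 nm | Measure: % inhibition of Ub-AMC cleavage fluorescence | Controls: Wells without proteasome as full block, compound-free enzyme plus substrate as uninhibited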
Rce1 inh: yeast Rce1p protease inhibitors, primary screen, biochemical, fluorescence, cell-free homogeneous. CAAX prenyl protease 2 (Saccharomyces cerevisiae (strain ATCC 204508 / S288c)), Q03530. yeast membranes, quenched prenylated peptide cleavage fluorescence. calls only. hit rate 0.27% among 290,000. AID 2563, 2010;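 active = fall in fluorescence gain of 50% or more versus controls, with final raw signal at or below 3038400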;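 also: plate controls were neutral control wells for no effect and wells lacking membranes for full effect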
MEKK3 PB1 HTS: modulators of MEKK3-MEK5 PB1 binding, primary screen, biochemical, wildtype MEKK3, multiplex bead flow cytometry, Alexa488-MEK5. binding response (% of control), % at 10 µM. hit rate 1.4% among 290,000. bead-based flow cytometry, Alexa488-MEK5 binding to MEKK3; actives lie on both sides; 0 = blocked by unlabeled MEK5, 100 = vehicle. Mitogen-activated protein kinase kinase kinase 3 (Homo sapiens), Q99759;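 active = binding response more than 3 SD above or below the average of its plate-row segment, actives on both sides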;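 also: Alexa488 bead fluorescence after subtracting the streptavidin-only scavenger bead signal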
Target sequence (Q99759 whole entry, looked up): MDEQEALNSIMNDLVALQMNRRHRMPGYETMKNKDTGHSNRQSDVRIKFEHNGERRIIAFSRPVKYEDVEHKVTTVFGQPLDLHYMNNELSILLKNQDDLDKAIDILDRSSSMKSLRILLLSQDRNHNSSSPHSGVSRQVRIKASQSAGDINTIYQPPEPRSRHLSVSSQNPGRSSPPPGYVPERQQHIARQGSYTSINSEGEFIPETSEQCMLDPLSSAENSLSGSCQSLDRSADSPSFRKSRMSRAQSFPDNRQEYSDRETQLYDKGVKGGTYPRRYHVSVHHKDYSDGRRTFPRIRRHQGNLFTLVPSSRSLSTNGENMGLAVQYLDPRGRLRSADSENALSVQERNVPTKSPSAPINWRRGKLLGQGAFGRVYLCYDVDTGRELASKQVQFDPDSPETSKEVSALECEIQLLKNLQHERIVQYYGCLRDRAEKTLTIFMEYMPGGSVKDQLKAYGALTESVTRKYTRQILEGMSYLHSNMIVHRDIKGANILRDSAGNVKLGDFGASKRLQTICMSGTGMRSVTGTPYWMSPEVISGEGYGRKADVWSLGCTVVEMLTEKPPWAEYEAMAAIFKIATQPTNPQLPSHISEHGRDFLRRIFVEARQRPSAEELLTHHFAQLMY
MEKK2wt PB1 HTS: modulators of MEK5 binding to wildtype MEKK2, primary screen, biochemical, multiplex bead flow cytometry, Alexa488-MEK5. Mitogen-activated protein kinase kinase kinase 2 (Homo sapiens), Q9Y2U5. Alexa488-MEK5 binding to MEKK2 WT; actives lie on both sides. binding response (% of control), % at 10 µM. hit rate 1.1% among 290,000. AID 1531, 2009; in the data active = binding response below about 67% or above about 130%
MEKK2 mut-MEK5: MEK5 binding signal on mutant MEKK2 PB1, primary screen, biochemical, multiplex bead flow cytometry, Alexa488-MEK5 | hit rate 0.35% among 290,000 | Alexa488-MEK5 binding to MEKK2 mutant | percent response, % at 10 µM | AID 1530, 2009; in the data active = percent response above about 24%, passing the limit was not always enough
MEKK2wt confirm: modulators of MEK5 binding to wildtype MEKK2, confirmation, biochemical, single concentration, multiplex bead flow cytometry. Alexa488-MEK5 binding to MEKK2 WT; actives lie on both sides. shares compounds with MEKK3 PB1 HTS. hit rate 2.4% among 5,900. AID 1892, 2009. binding response (% of control), % at 10 µM; in the data active = binding response below about 16% or above about 210%; inactive = in between
MEKK2mut confirm: mutant MEKK2 PB1-MEK5 binding signal retest – biochemical, single concentration, multiplex bead flow cytometry, confirmation; shares compounds with MEKK3 PB1 HTS; Alexa488-MEK5 binding to MEKK2 mutant; percent response, % at 10 µM; hit rate 2% among 5,900; in the data active = percent response mostly above about 71%, no sharp cut-off; inactive = mostly below about 38%;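 also: higher means compound restores mutant binding toward wildtype level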
MEKK3-MEK5 inh: MEKK3 wild-type PB1 binding to MEK5, inhibitors, confirmation, biochemical, bead multiplex flow cytometry, single concentration, wildtype. shares compounds with MEKK3 PB1 HTS. Alexa488-MEK5 binding to MEKK3; active compounds read low. binding response (% of control), % at 10 µM. hit rate 1.8% among 5,900. AID 1894, 2009;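 active = binding response below 72% of control, or above a set upper limit, though filed actives all read lower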;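 also: 100% = DMSO only wells and 0% = binding blocked by excess unlabeled MEK5; lower values mean stronger disruption of MEK5 binding to MEKK3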
The depositor's hits bear a star; i = inactive; . = no result given; [ ] = remark or other dose.

SMILES	T cell HTS	UCH37 inh	Rce1 inh	MEKK3 PB1 HTS	MEKK2wt PB1 HTS	MEKK2 mut-MEK5	MEKK2wt confirm	MEKK2mut confirm	MEKK3-MEK5 inh
Oc1c(Br)cc(C=Nn2c(-c3ccccc3)n[nH]c2=S)c(O)c1Br	.	13.7	.	.	.	.	.	.	.
N#C/C(=C\c1ccccc1[N+](=O)[O-])C(=O)NC1CCCCC1	660.6	5.5	i	40.0*[inhibitor]	47.0*[inhibitor]	-17.0	97.0	-6.0	99.0
NC(=NOC(=O)c1ccco1)c1cccc([N+](=O)[O-])c1	.	5.6	.	.	.	.	.	.	.
CCC(C)(C(=O)NC1CCCC1)N(C(C)=O)c1ccc(C)cc1 (stereo not drawn)	311.0	1.3	i	2.0*[inhibitor]	2.0*[inhibitor]	-18.0	127.0	10.0	103.0
O=C(CN1C(=O)NC2NC(=O)NC21)NN=C1CCCC1 (stereo not drawn)	170.3	2.8	i	150.0*	109.0	0.0	104.0	7.0	102.0
CCN(CC)c1ccc(NC(=O)CN2CCN(CC(=O)Nc3ccccc3F)CC2)cc1	320.2	1.6	i	122.0*	124.0	13.0	104.0	2.0	97.0
CCOc1ccccc1OCC(=O)NN=C(C)Cc1ccc(OC)cc1	.	0.6	.	.	.	.	.	.	.
O=[N+]([O-])c1ccc(O)c(C=Nc2ccc3c(c2)OCCO3)c1	247.4	7.3	i	142.0*	99.0	1.0	97.0	-6.0	100.0
O=C(CSc1ccccc1C(=O)NCc1ccccc1)NC12CC3CC(CC(C3)C1)C2	0.0	3.2	i	134.0*	100.0	0.0	99.0	0.0	102.0
O=C1NCN(c2ccccc2)C12CCN(CCCC(c1ccc(F)cc1)c1ccc(F)cc1)CC2	111.0	4.0	i	113.0	207.0*	25.0*	165.0	50.0	106.0
COc1ccc(C=NNc2ccc(C(F)(F)F)cc2[N+](=O)[O-])cc1O	.	6.4	.	.	.	.	.	.	.
COc1cc(C=NNC(=O)CN2CCOCC2)ccc1OCc1ccccc1	.	-0.1	.	.	.	.	.	.	.
Cc1nn(CCOc2ccccc2)c(=O)n1-c1ccc(Cl)cc1	210.6	-0.7	i	141.0*	123.0	4.0	102.0	-1.0	103.0
Cc1ccnn1CC(=O)NN=Cc1cccs1	.	2.8	.	.	.	.	.	.	.
CC(=O)NN=C(C)c1cccc(C(F)(F)F)c1	.	2.1	.	.	.	.	.	.	.
CCOc1cc(C=NNc2ccc([N+](=O)[O-])cc2)ccc1OCC(=O)Nc1ccc(C)c(C)c1	.	-1.8	.	.	.	.	.	.	.
Cc1ccc(Cc2c(C)nc3nc(SCC(=O)NCc4ccco4)nn3c2C)cc1	253.9	1.2	i	122.0*	129.0	6.0	100.0	3.0	106.0
CC(C)c1cc(C(=O)Nc2cc(Cl)ccc2O)no1	136.0	1.9	i	8.0*[inhibitor]	13.0*[inhibitor]	-28.0	105.0	5.0	110.0
Cn1nc2c3cc(F)ccc3n(Cc3ccc(F)cc3)cc-2c1=O	259.2	5.3	i	107.0	109.0	12.0	.	.	.
CCOC(=O)CSC1=N/C(=C\c2cc(OC)c(OC)c(OC)c2)C(=O)N1C	221.2	-7.1	i	153.0*	106.0	1.0	97.0	-8.0	101.0
COc1ccc(C)cc1Nc1n[n+](-c2ccccc2)c(-c2ccc(N(C)C)cc2)s1	253.4	2.4	i	105.0	142.0*	46.0*	155.0	34.0	109.0
Cc1ccccc1Cc1c(C)nc2nc(SCC(=O)NCc3ccco3)nn2c1C	185.3	1.9	i	116.0	118.0	4.0	.	.	.
CCCCCOc1ccc(C=NNC(=O)c2nnn(-c3nonc3N)c2CN2CCCCCC2)cc1	.	2.1	.	.	.	.	.	.	.
CC(=O)Nc1ccc(C(=O)OCC(=O)/C(C#N)=C(\C)N)cc1	241.4	-0.3	i	105.0	104.0	-2.0	.	.	.
CC(=NNC(=O)c1cccs1)c1c(C)[nH]n(-c2nc3ccccc3s2)c1=O	.	-4.0	.	.	.	.	.	.	.
SMILES	T cell HTS	UCH37 inh	Rce1 inh	MEKK3 PB1 HTS	MEKK2wt PB1 HTS	MEKK2 mut-MEK5	MEKK2wt confirm	MEKK2mut confirm	MEKK3-MEK5 inh
O=c1[nH]c2ccccc2n2cnnc12	182.5	.	.	147.0*	126.0	6.0	100.0	6.0	105.0
COc1ccc(C=NNC(=S)Nc2ccccc2)cc1COc1ccc(Br)cc1	.	10.1	.	.	.	.	.	.	.
COCc1cc(/C=N\NC(=O)Cc2ccc(Cl)cc2)ccc1OC	271.4	.	i	110.0	109.0	0.0	.	.	.
COc1nc2c(c(-c3cc(Br)cs3)c1C#N)Cc1ccccc1-2	i	-196.0	i	133.0*	127.0	25.0	98.0	-4.0	102.0
COc1ccc2[nH]c3c(=O)n(Cc4ccc(C(=O)NCC5CCCO5)cc4)c(=S)[nH]c3c2c1 (stereo not drawn)	935.7	-18.0	i	128.0	119.0	178.0*	102.0	5.0	103.0
CCc1ccc(OCC(=O)Oc2ccc([N+](=O)[O-])cc2)cc1	175.5	5.2	i	39.0*[inhibitor]	50.0*[inhibitor]	-15.0	110.0	12.0	105.0
COc1ccc(CNC(=O)CC(C)=NNC(=O)Cc2ccc(OC)c(OC)c2)cc1	.	-0.2	.	.	.	.	.	.	.
O=C(/C=C/c1ccc(Cl)c(Cl)c1)NCCCn1ccnc1	543.5	5.5	i	101.0	114.0	13.0	.	.	.
Cc1ccc(SCCC(=O)NCC2CCCO2)cc1 (stereo not drawn)	153.9	5.7	i	2.0*[inhibitor]	1.0*[inhibitor]	-39.0	96.0	1.0	102.0
O=C(CSc1ccccc1C(=O)NCc1ccccc1)NC1CCCCCCC1	268.9	0.7	i	131.0*	101.0	0.0	101.0	-5.0	102.0
O=C(C[n+]1ccccc1)N/N=C/c1cccc(Cl)c1Cl	302.2	.	i	88.0	66.0*[inhibitor]	-2.0	109.0	4.0	104.0
Nc1nc(Nc2ccccc2)n[nH]1	48.2	0.0	i	74.0*[inhibitor]	71.0	8.0	101.0	11.0	102.0
Cc1ccc(C(=O)O/N=C\c2ccc(N3CCCCC3)c([N+](=O)[O-])c2)cc1	86.9	.	i	72.0	78.0	-25.0	.	.	.
